Measured values taken from ChEMBL document CHEMBL3616436, “Synthesis, cytotoxicity and antimicrobial activity of thiourea derivatives incorporating 3-(trifluoromethyl)phenyl moiety” (Eur J Med Chem, 2015).
In brackets after ≈: the same amount, converted by molar mass. Activity calls are given as the source filed them. The calls are words filed in the database; no cut-off is given here.

What was measured:
[1] = tested on: Micrococcus luteus; test: Antimicrobial activity against Micrococcus luteus ATCC 10240 at 400 ug after 18 hrs by disc-diffusion method; format: functional; settings: ATCC 10240, 18 h, read-out: IZ
Method in brief: (§1)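 Disc diffusion on Mueller-Hinton II agar per CLSI; 9 mm paper discs loaded with 400 µg compound from DMSO solution, dried, placed on agar; growth inhibition zone diameter read after 18 h at 35°C.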

[2] = tested on: Micrococcus luteus; test: Antimicrobial activity against Micrococcus luteus ATCC 9341 at 400 ug after 18 hrs by disc-diffusion method; format: functional; settings: ATCC 9341, 18 h, read-out: IZ; method in brief: as §1
[3] = Antiviral activity against Bovine viral diarrhea virus 1-NADL ATCC VR-534 infected in MDBK cells assessed as protection against virus-induced cytopathogenicity after 3 to 4 days by MTT assay; format: functional, cell-based; settings: Bovine viral diarrhea virus isolates and strains, ATCC VR-534, MDBK
Method in brief: (§2)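 Cells seeded in 96-well plates (BHK 5x10^4, MDBK 3x10^4 cells/well), grown overnight to confluence, infected at m.o.i. 0.01 (BHK for Reo-1, MDBK for BVDV); serial compound dilutions in maintenance medium with 0.5% inactivated FBS added after 1 h; viability by MTT after 3–4 days at 37°C; EC50 for 50% protection by linear regression.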

[4] = tested on: Vesicular stomatitis virus; test: Antiviral activity against Vesicular stomatitis virus ATCC VR 1540 infected in African green monkey Vero 76 cells assessed as reduction of virus-plaque formation after 2 days by crystal violet staining; format: functional, organism-based; settings: ATCC VR 1540, Vero, 48 h
[5] = tested on: Human alphaherpesvirus 1; test: Antiviral activity against Human herpesvirus 1 KOS ATCC VR-1493 infected in African green monkey Vero 76 cells assessed as reduction of virus-plaque formation after 3 days by crystal violet staining; format: functional, organism-based; settings: Human alphaherpesvirus 1, KOS ATCC VR1493, Vero, 72 h
Method in brief: (§3)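 Plaque reduction: Vero-76 at 2x10^5 cells/well grown to confluent monolayers, infected 2 h at 50–100 PFU/well; after removing unadsorbed virus, overlay of D-MEM, 1% inactivated FBS, 0.75% methylcellulose with or without serial compound dilutions; 3 days at 37°C, fixed and stained with crystal violet in 50% ethanol, plaques counted; EC50 by linear regression.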

[6] = tested on: Staphylococcus epidermidis; test: Antimicrobial activity against Staphylococcus epidermidis ATCC 12228 at 400 ug after 18 hrs by disc-diffusion method; format: functional; settings: ATCC 12228, 18 h, read-out: IZ; method in brief: as §1
[7] = tested on: Staphylococcus aureus; test: Antimicrobial activity against Staphylococcus aureus ATCC 29213 at 400 ug after 18 hrs by disc-diffusion method; format: functional; settings: ATCC 29213, 18 h, read-out: IZ; method in brief: as §1
[8] = tested on: Proteus vulgaris; test: Antimicrobial activity against Proteus vulgaris NCTC 4635 at 400 ug after 18 hrs by disc-diffusion method; format: functional; method in brief: as §1
[9] = tested on: Staphylococcus epidermidis; test: Antimicrobial activity against Staphylococcus epidermidis ATCC 35984 at 400 ug after 18 hrs by disc-diffusion method; format: functional; settings: ATCC 35984, 18 h, read-out: IZ; method in brief: as §1
[10] = tested on: Yellow fever virus; test: Antiviral activity against Yellow fever virus 17D infected in BHK cells assessed as protection against virus-induced cytopathogenicity after 3 to 4 days by MTT assay; format: functional, cell-based
[11] = tested on: Vaccinia virus; test: Antiviral activity against Human Vaccinia virus ATCC VR-1549 infected in African green monkey Vero 76 cells assessed as reduction of virus-plaque formation after 3 days by crystal violet staining; format: functional, organism-based; settings: Orthopoxvirus vaccinia, ATCC VR-1549, Vero, 72 h
[12] = Cytotoxicity against BHK cells assessed as cell viability after 48 to 96 hrs by MTT assay; format: cell-based, Mesocricetus auratus; settings: hamster
[13] = tested on: Human immunodeficiency virus 1; test: Antiviral activity against HIV1 3B infected in human MT4 cells assessed as protection against virus-induced cytopathogenicity by MTT assay; format: functional, organism-based; settings: Human immunodeficiency virus 1, 3B
[14] = tested on: Mycobacterium tuberculosis; test: Antimycobacterial activity against drug-sensitive Mycobacterium tuberculosis Spec. 192; format: functional
Method in brief: (§4)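 Classical test-tube successive-dilution method in Youmans' modification of Proskauer and Beck liquid medium with 10% bovine serum. Inoculum came from 14-day cultures. DMSO stock was 10 mg/mL, diluted geometrically in medium. Tubes were incubated at 37 °C. Concentrations tested were 3.1, 6.2, 12.5, 25, 50 and 100 µg/ml. MIC is the minimum concentration inhibiting growth relative to compound-free tubes.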

[15] = Cytotoxicity against bovine MDBK cells assessed as cell viability after 48 to 96 hrs by MTT assay; format: cell-based, Bos taurus; settings: cattle
[16] = tested on: Poliovirus 1; test: Antiviral activity against Poliovirus type 1 ATCC VR-1562 infected in African green monkey Vero 76 cells assessed as reduction of virus-plaque formation after 2 days by crystal violet staining; format: functional, organism-based; settings: Enterovirus C, ATCC VR-1562, Vero, 48 h
[17] = tested on: Staphylococcus aureus; test: Antimicrobial activity against Staphylococcus aureus ATCC 25923 after 18 hrs by twofold serial microdilution method; format: functional; settings: ATCC 25923, 18 h
[18] = tested on: Staphylococcus epidermidis; test: Antimicrobial activity against Staphylococcus epidermidis ATCC 12228 after 18 hrs by twofold serial microdilution method; format: functional; settings: ATCC 12228, 18 h
[19] = tested on: Staphylococcus epidermidis; test: Antimicrobial activity against Staphylococcus epidermidis ATCC 35984 after 18 hrs by twofold serial microdilution method; format: functional; settings: ATCC 35984, 18 h
[20] = tested on: Staphylococcus aureus; test: Antimicrobial activity against Staphylococcus aureus ATCC 6538 at 400 ug after 18 hrs by disc-diffusion method; format: functional; settings: ATCC 6538, 18 h, read-out: IZ; method in brief: as §1
[21] = tested on: Enterococcus hirae; test: Antimicrobial activity against Enterococcus hirae ATCC 10541 at 400 ug after 18 hrs by disc-diffusion method; format: functional; method in brief: as §1
[22] = tested on: Coxsackievirus B5; test: Antiviral activity against Human coxsackievirus B5 ATCC VR-29 infected in African green monkey Vero 76 cells assessed as reduction of virus-plaque formation after 3 days by crystal violet staining; format: functional, organism-based; settings: Enterovirus B, ATCC VR-29, Vero, 72 h; method in brief: as §3
[23] = tested on: Staphylococcus aureus; test: Antimicrobial activity against Staphylococcus aureus ATCC 6538 after 18 hrs by twofold serial microdilution method; format: functional; settings: ATCC 6538, 18 h
[24] = tested on: Mycobacterium tuberculosis; test: Antimycobacterial activity against Mycobacterium tuberculosis H37Rv ATCC 25618; format: functional; method in brief: as §4
[25] = tested on: Staphylococcus aureus; test: Antimicrobial activity against Staphylococcus aureus ATCC 29213 after 18 hrs by twofold serial microdilution method; format: functional; settings: ATCC 29213, 18 h
[26] = tested on: Staphylococcus aureus; test: Antimicrobial activity against Staphylococcus aureus NCTC 4163 after 18 hrs by twofold serial microdilution method; format: functional; settings: NCTC 4163, 18 h
[27] = Cytotoxicity against human MT4 cells; format: cell-based
[28] = tested on: Enterococcus faecalis; test: Antimicrobial activity against Enterococcus faecalis ATCC 29212 at 400 ug after 18 hrs by disc-diffusion method; format: functional; method in brief: as §1
[29] = tested on: Bacillus cereus; test: Antimicrobial activity against Bacillus cereus ATCC 11778 at 400 ug after 18 hrs by disc-diffusion method; format: functional; settings: ATCC 11778, 18 h, read-out: IZ; method in brief: as §1
[30] = tested on: Staphylococcus aureus; test: Antimicrobial activity against Staphylococcus aureus ATCC 25923 at 400 ug after 18 hrs by disc-diffusion method; format: functional; settings: ATCC 25923, 18 h, read-out: IZ; method in brief: as §1
[31] = tested on: Staphylococcus aureus; test: Antimicrobial activity against Staphylococcus aureus NCTC 4163 at 400 ug after 18 hrs by disc-diffusion method; format: functional; settings: NCTC 4163, 18 h, read-out: IZ; method in brief: as §1
[32] = tested on: Mammalian orthoreovirus 1; test: Antiviral activity against Reovirus type-1 ATCC VR-214 infected in BHK cells assessed as protection against virus-induced cytopathogenicity after 3 to 4 days by MTT assay; format: functional, cell-based; settings: Mammalian orthoreovirus 1, ATCC VR-214, BHK; method in brief: as §2
[33] = tested on: Bacillus subtilis; test: Antimicrobial activity against Bacillus subtilis ATCC 6633 at 400 ug after 18 hrs by disc-diffusion method; format: functional; settings: ATCC 6633, 18 h, read-out: IZ; method in brief: as §1
[34] = Cytotoxicity against African green monkey Vero 76 cells assessed as cell viability after 48 to 96 hrs by crystal violet staining; format: cell-based; settings: chlorocebus sabaeus

SMILES | zone of inhibition at 400 µg/disc [1] | zone of inhibition at 400 µg/disc [2] | EC50 [3] | EC50 [4] | EC50 [5] | zone of inhibition at 400 µg/disc [6] | zone of inhibition at 400 µg/disc [7] | inhibition zone (IZ) [8] | zone of inhibition at 400 µg/disc [9] | EC50 [10] | EC50 [11] | CC50 [12] | EC50 [13] | MIC [14] | CC50 [15] | EC50 [16] | MIC [17] | MIC [18] | MIC [19] | zone of inhibition at 400 µg/disc [20] | other results
C=C(C)CNC(=S)Nc1cccc(C(F)(F)F)c1 | 16 mm | 20 mm | > 100 µM | > 100 µM | > 100 µM | 17 mm | 17 mm | inactive | 13 mm | > 100 µM | > 100 µM | > 100 µM | > 43 µM | 100 µg/mL (≈ 365 µM) | > 100 µM | > 100 µM | 64 µg/mL (≈ 233 µM) | 64 µg/mL (≈ 233 µM) | 64 µg/mL (≈ 233 µM) | 18 mm | inhibition zone (IZ) [21]: inactive; EC50 [22]: > 100 µM; MIC [23]: 64 µg/mL (≈ 233 µM); MIC [24]: > 100 µg/mL; MIC [25]: 64 µg/mL (≈ 233 µM); MIC [26]: 64 µg/mL (≈ 233 µM); CC50 [27]: 43 µM; inhibition zone (IZ) [28]: inactive; zone of inhibition at 400 µg/disc [29]: 16 mm; zone of inhibition at 400 µg/disc [30]: 18 mm; zone of inhibition at 400 µg/disc [31]: 20 mm; EC50 [32]: > 100 µM; zone of inhibition at 400 µg/disc [33]: 16 mm; CC50 [34]: > 100 µM
O=C(NC(=S)Nc1cccc(C(F)(F)F)c1)c1ccccc1 | 19 mm | 17 mm | > 100 µM | > 100 µM | > 100 µM | 17 mm | 17 mm | inactive | 16 mm | > 100 µM | > 100 µM | > 100 µM | > 100 µM | > 100 µg/mL | > 100 µM | > 100 µM | 32 µg/mL (≈ 98.7 µM) | 64 µg/mL (≈ 197 µM) | 64 µg/mL (≈ 197 µM) | 17 mm | inhibition zone (IZ) [21]: inactive; EC50 [22]: > 100 µM; MIC [23]: 32 µg/mL (≈ 98.7 µM); MIC [24]: > 100 µg/mL; MIC [25]: 32 µg/mL (≈ 98.7 µM); MIC [26]: 32 µg/mL (≈ 98.7 µM); CC50 [27]: > 100 µM; zone of inhibition at 400 µg/disc ([28]; ATCC 29212, 18 h, read-out: IZ): 12 mm; zone of inhibition at 400 µg/disc [29]: 14 mm; zone of inhibition at 400 µg/disc [30]: 17 mm; zone of inhibition at 400 µg/disc [31]: 17 mm; EC50 [32]: > 100 µM; zone of inhibition at 400 µg/disc [33]: 17 mm; CC50 [34]: > 100 µM
